From ChEMBL document CHEMBL1158723, “Daucane sesquiterpenes from Ferula hermonis” (2005)

Key:
Assay type in all cases: functional
[1] = tested on: MCF7; experiment: Estrogenic effect in human MCF7 cells assessed as stimulation of cell proliferation at 0.1 ug/ml relative to control by [3H]hypoxanthine incorporation assay
Summary of the method: (§1)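 MCF-7 cells were grown to confluence in DMEM with 10% FBS, trypsinized, and viable cells (Trypan blue) seeded at 10 000/well in phenol red-free medium. After overnight attachment, tamoxifen (2 μM) was added for 24 h. Cells were washed with Ca/Mg-free PBS, then exposed to test agents for 1 day. Triplicates; % proliferation scaled with no-compound as 0% and β-estradiol 10 nM as 100%; Dunnett's test.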

[2] = tested on: MCF7; experiment: Estrogenic effect in human MCF7 cells assessed as stimulation of cell proliferation at 10 ug/ml relative to control by [3H]hypoxanthine incorporation assay; summary of the method: as §1
[3] = tested on: MCF7; experiment: Estrogenic effect in human MCF7 cells assessed as stimulation of cell proliferation at 1 ug/ml relative to control by [3H]hypoxanthine incorporation assay; summary of the method: as §1
[4] = tested on: MCF7; experiment: Estrogenic effect in human MCF7 cells assessed as stimulation of cell proliferation at 10 nM relative to control by [3H]hypoxanthine incorporation assay
Summary of the method: as §1, with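 “day. [3H]-hypoxanthine (9.25 kBq/well) was added for 12 h.” for “day.”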

[5] = tested on: MCF7; experiment: Estrogenic effect in human MCF7 cells assessed as stimulation of cell proliferation at 0.1 nM relative to control by [3H]hypoxanthine incorporation assay
Summary of the method: as §1, with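 “day. [3H]-hypoxanthine (9.25 kBq/well) was added for 12 h.” for “day.”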

[6] = tested on: MCF7; experiment: Estrogenic effect in human MCF7 cells assessed as stimulation of cell proliferation at 1 nM relative to control by [3H]hypoxanthine incorporation assay
Summary of the method: as §1, with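 “day. [3H]-hypoxanthine (9.25 kBq/well) was added for 12 h.” for “day.”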

SMILES | Activity [1] [%] | Activity [2] [%] | Activity [3] [%] | Activity [4] [%] | Activity [5] [%] | Activity [6] [%]
CC1=CC(=O)[C@@H]2[C@@](C)(CC1)CC[C@@]2(O)C(C)C | 308.2 | 181.4 | 97.5 |  |  | 
C/C=C(/C)C(=O)O[C@@]1(C)CCC2=C(C(C)C)[C@@H](OCC)C[C@]2(C)CC1=O | 223.9 | 974.4 | 321.4 |  |  | 
CC1=CC(=O)[C@@H]2[C@](C)(CC[C@@]2(O)C(C)C)CC1=O | 5.9 | -285.7 | -26.5 |  |  | 
C[C@]12CC[C@@H]3c4ccc(O)cc4CC[C@H]3[C@@H]1CC[C@@H]2O [ESTRADIOL] |  |  |  | 100 | 74.6 | 130.3
O=c1c(-c2ccc(O)cc2)coc2cc(O)cc(O)c12 [GENISTEIN] | -72.4 | -76.7 | 114.8 |  |  | 
